One experiment deals with T1, Cholecystokinin receptor (Rattus norvegicus, UniProt P30551+P30553).
T1 sequence (P30551 whole entry): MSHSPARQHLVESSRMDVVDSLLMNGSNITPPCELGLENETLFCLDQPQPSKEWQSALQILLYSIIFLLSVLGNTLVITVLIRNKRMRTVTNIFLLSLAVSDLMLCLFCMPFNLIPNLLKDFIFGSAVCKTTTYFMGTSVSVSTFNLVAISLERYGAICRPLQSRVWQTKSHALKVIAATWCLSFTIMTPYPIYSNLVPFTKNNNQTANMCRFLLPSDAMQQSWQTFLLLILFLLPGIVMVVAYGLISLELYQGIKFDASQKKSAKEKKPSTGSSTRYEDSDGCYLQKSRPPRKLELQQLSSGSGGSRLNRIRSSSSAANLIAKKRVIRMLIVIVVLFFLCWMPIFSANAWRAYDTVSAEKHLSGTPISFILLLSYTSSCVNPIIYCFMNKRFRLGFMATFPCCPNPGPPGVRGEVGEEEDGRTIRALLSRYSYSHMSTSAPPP
T1 sequence (P30553 whole entry): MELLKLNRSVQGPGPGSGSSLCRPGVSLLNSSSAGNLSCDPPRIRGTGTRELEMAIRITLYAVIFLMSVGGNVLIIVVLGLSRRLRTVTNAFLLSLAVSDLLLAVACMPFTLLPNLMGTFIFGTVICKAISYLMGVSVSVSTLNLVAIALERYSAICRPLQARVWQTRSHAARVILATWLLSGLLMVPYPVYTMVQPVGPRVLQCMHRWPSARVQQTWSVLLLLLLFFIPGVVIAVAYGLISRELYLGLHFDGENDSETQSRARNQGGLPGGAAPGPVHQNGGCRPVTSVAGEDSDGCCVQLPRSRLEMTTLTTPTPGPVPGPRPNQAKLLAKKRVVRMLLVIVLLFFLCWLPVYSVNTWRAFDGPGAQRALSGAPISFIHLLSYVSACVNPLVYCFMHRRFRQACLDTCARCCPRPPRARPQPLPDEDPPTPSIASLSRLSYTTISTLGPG
In words: Binding affinity towards cholecystokinin receptor by the displacement of [125I]CCK-33 in rat pancreatic tissue. The gist of the method:
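Radioligand displacement assays: [125I]CCK-33 binding to rat pancreas or guinea pig cerebral cortex tissue, and [125I]gastrin binding to guinea pig gastric glands, each run by earlier-described methods. Reported values are means of triplicate determinations.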
A general note: Displacement assays read how much labelled ligand stays bound in the presence of the test substance.

The species named for a further experiment is Cavia porcellus. In words: Inhibition of binding of [125I]gastrin to guinea pig gastric glands. Particulars: Stomach.

Molecules are shown by their SMILES.

One may read the IC50 as the point on the concentration scale where inhibition reaches its midpoint. High values mean weaker potency, low ones greater potency. Take `NC1=Nc2ccccc2C(c2ccccc2F)=N[C@@H]1Cc1c[nH]c2ccccc12`: the 50% inhibitory concentration (IC50) is 1.7 µM on Cholecystokinin receptor and 100 µM in the experiment listed under Cavia porcellus.

On to `CNC1=Nc2ccc(Cl)cc2C(c2ccccc2)=[N+]([O-])C1` [CHLORDIAZEPOXIDE], for which the IC50 on Cholecystokinin receptor and in the experiment listed under Cavia porcellus was 100 µM in each case.

Molecule `Fc1ccccc1C1=N[C@H](Cc2c[nH]c3ccccc23)C(Nc2ccccc2)=Nc2ccccc21` showed an IC50 on Cholecystokinin receptor of 34 µM.

At Cholecystokinin receptor, `N#CNC1=Nc2ccccc2C(c2ccccc2F)=N[C@@H]1Cc1c[nH]c2ccccc12` came in with an IC50 of 2 µM.

Take `CNC1=Nc2ccccc2C(c2ccccc2F)=N[C@@H]1Cc1c[nH]c2ccccc12`: the values for the half-maximal inhibitory concentration (IC50) at Cholecystokinin receptor and in the experiment listed under Cavia porcellus were 4.4 µM and 67 µM, respectively.

For `CCOC(=O)CNC1=Nc2ccccc2C(c2ccccc2F)=N[C@@H]1Cc1c[nH]c2ccccc12`, the IC50 at Cholecystokinin receptor stood at 23 µM; in the experiment listed under Cavia porcellus, 100 µM.

Take `CCCNC1=Nc2ccccc2C(c2ccccc2F)=N[C@@H]1Cc1c[nH]c2ccccc12`: the IC50 came out at 2.7 µM at Cholecystokinin receptor and 100 µM in the experiment listed under Cavia porcellus.

As to `CNC1=Nc2ccccc2C(c2ccccc2NC)=N[C@@H]1Cc1c[nH]c2ccccc12`, the IC50 at Cholecystokinin receptor and in the experiment listed under Cavia porcellus was 100 µM each time.

`O=C(O)CNC1=Nc2ccccc2C(c2ccccc2F)=N[C@@H]1Cc1c[nH]c2ccccc12`: the IC50 was 3.6 µM on Cholecystokinin receptor and 2.5 µM in the experiment filed under Cavia porcellus.

For the origin of these results see ChEMBL document CHEMBL1123957, “Cholecystokinin antagonists. Synthesis and biological evaluation of 3-substituted 1,4-benzodiazepin-2-amines” (J Med Chem, 1988).
